# Published values pooled from the literature.
# Compare with care: the assays were run in different laboratories.
# Target: Serine/threonine-protein kinase RIO1 (RIOK1, Homo sapiens, UniProt Q9BRS2)
# Residues used in one study (Q9BRS2 1-568): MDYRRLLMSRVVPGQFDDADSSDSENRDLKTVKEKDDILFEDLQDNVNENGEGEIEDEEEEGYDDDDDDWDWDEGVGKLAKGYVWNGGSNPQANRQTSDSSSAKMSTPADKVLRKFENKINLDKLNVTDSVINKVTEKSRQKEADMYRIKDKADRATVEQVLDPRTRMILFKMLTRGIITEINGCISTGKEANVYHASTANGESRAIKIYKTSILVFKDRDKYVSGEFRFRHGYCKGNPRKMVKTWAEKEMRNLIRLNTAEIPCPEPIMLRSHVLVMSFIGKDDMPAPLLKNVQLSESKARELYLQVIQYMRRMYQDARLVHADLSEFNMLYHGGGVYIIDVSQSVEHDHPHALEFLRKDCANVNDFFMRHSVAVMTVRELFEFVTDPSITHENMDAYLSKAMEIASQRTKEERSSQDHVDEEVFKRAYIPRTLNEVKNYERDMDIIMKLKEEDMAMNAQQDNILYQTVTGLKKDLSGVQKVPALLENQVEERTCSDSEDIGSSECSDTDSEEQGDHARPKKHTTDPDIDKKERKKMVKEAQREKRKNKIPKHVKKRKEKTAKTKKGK
Structure (SMILES),test,setting,remaining binding [%]
CN(C)C(=O)Cn1cc(-c2nc(C3(c4ccc(-c5cnc(N)nc5)cc4)CC3)no2)cn1,"cell-free assay, competition with immobilised ligand",1 µM,100
C=CC(=O)N1CCC(C(=O)NCC(=O)N2CCN(c3nc(-c4cnc(N)nc4C(F)F)nc(N4CCOCC4)n3)CC2)CC1,"binding, competition with immobilised ligand",1 µM,98
O=C(NCC1CCOCC1)c1n[nH]cc1NC(=O)c1c(F)cccc1F,"binding, competition with immobilised ligand",1 µM,88
CNCc1ccccc1-c1csc([C@H](C)Nc2nc(C)nc3cc(OC)c(OC)cc23)c1,"cell-free assay, competition with immobilised ligand",1 µM,96
O=C(NCCCN1CCOCC1)c1ccc(Nc2ncc(Cl)c(-c3ccc(Cl)s3)n2)cc1,"binding, competition with immobilised ligand",1 µM,0.05
CN(C)c1ncc(F)c(-c2cnn3ncccc23)n1,binding,1 µM,100
Cc1cnc(Nc2ccc(C(=O)N3CCC(N4CCCC4)CC3)cc2)nc1-c1cc2ccccc2s1,"binding, competition with immobilised ligand",1 µM,0
COc1ccnn2ncc(-c3ccnc(N(C)C)n3)c12,binding,1 µM,100
COc1cnc(Nc2cccc(S(N)(=O)=O)c2)nc1N1CCN(c2ccccc2)CC1,"binding, competition with immobilised ligand",1 µM,73
COc1ccc2cc(OCC3(C(=O)O)CN(C(=O)c4ccc(F)cc4)C3)ccc2c1,"cell-free assay, competition with immobilised ligand",1 µM,100
CN(C)c1nccc(-c2cnn3ncccc23)n1,binding,1 µM,100
COc1ccc2c(c1)O[C@@H](c1ccc(OC)c(OC)c1)C[C@H]2NC(=O)C1(c2ccc3c(c2)OC(F)(F)O3)CC1,"cell-free assay, competition with immobilised ligand",1 µM,100
CN(CCCC(F)(F)F)c1nccc(-c2cnn3ncccc23)n1,binding,1 µM,100
C[C@@H]1CN(c2cc(-c3n[nH]c4ccc(OC5(C)CC5)cc34)ncn2)C[C@H](C)O1,"cell-free assay, competition with immobilised ligand",0.1 µM,100
Nc1ncc2c(n1)-c1c([nH]c3ccc(C#CC4CC4)cc13)CCCC2,"binding, competition with immobilised ligand",1 µM,80
N[C@@H]1CCN(c2nccc(-c3cnn4ncccc34)n2)C1,binding,1 µM,96
O=C(c1ccc(Nc2ncc(Cl)c(-c3ccc(Cl)s3)n2)cc1)N1CCC(N2CCCC2)CC1,"binding, competition with immobilised ligand",1 µM,0
CC1CCCN1c1nccc(-c2cnn3ncccc23)n1 (stereo not shown),binding,1 µM,100
O=C(NCc1ncc(C(F)(F)F)cc1Cl)c1ccc2c(c1)C1(CCS(=O)(=O)CC1)[C@@H](C1CC1)N2S(=O)(=O)c1ccc(F)cc1,"cell-free assay, competition with immobilised ligand",1 µM,78
C[C@@H]1CCN(c2nccc(-c3cnn4ncccc34)n2)C1,binding,1 µM,75
CNC(=O)[C@@H]1CC[C@@H](n2c(-c3ccc4cnccc4c3)nc3ccc(C(=O)NCc4cccc(C(N)=O)c4)cc32)C1,"binding, competition with immobilised ligand",1 µM,100
Cc1nc(Cc2cccc(C(F)(F)F)c2)sc1-c1ccc(C(N)=O)nc1,"cell-free assay, competition with immobilised ligand",1 µM,94
